Measured values as given in ChEMBL document CHEMBL1138564, “Microwave-induced synthesis and anti-microbial activities of 7,10,11,12-tetrahydrobenzo[c]acridin-8(9H)-one derivatives” (2009).

Experiments:
Type in all cases: functional
Aspergillus fumigatus = assay: Antimicrobial activity against Aspergillus fumigatus NCIM 902 at 10 ug/disk after 72 hrs by disk diffusion method; conditions: NCIM 902, 72 h, read-out: DIZ
Summary of the method: (§1)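 Disc diffusion on Sabouraud's dextrose agar. 100 µl of fungal suspension at 10⁶ CFU/ml is spread on the plate. Discs carry test compounds at two loadings in DMSO; DMSO alone is the negative control. Clotrimazole disc is the positive reference. Plates are incubated at 27 °C for 72 h, and the zone of inhibition diameter is measured.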

Rhodotorula mucilaginosa = assay: Antimicrobial activity against Rhodotorula rubra NCIM 3174 at 10 ug/disk after 72 hrs by disk diffusion method; conditions: NCIM 3174, 72 h, read-out: DIZ
Summary of the method: (§2)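 Clotrimazole reference disc at 10 µg/disc. Fungal inoculum of 100 µl at 10⁶ CFU/ml was spread on Sabouraud's dextrose agar and incubated at 27 °C for 72 h. The read-out was inhibition zone diameter.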

Aspergillus parasiticus = assay: Antimicrobial activity against Aspergillus parasiticus NCIM 904 at 10 ug/disk after 72 hrs by disk diffusion method; conditions: NCIM 904, 72 h, read-out: DIZ; summary of the method: as §1
Trichoderma viride = assay: Antimicrobial activity against Trichoderma viride NCIM 1195 at 10 ug/disk after 72 hrs by disk diffusion method; conditions: NCIM 1195, 72 h, read-out: DIZ; summary of the method: as §2
Penicillium chrysogenum = assay: Antimicrobial activity against Penicillium chrysogenum NCIM 707 at 10 ug/disk after 72 hrs by disk diffusion method; conditions: NCIM 707, 72 h, read-out: DIZ; summary of the method: as §1
Aspergillus flavus = assay: Antimicrobial activity against Aspergillus flavus NCIM 902 at 10 ug/disk after 72 hrs by disk diffusion method; conditions: NCIM 535, 72 h, in the assay text read “NCIM 535” for “NCIM 902”, read-out: DIZ; summary of the method: as §1
Aspergillus niger = assay: Antimicrobial activity against Aspergillus niger NCIM 902 at 10 ug/disk after 72 hrs by disk diffusion method; conditions: NCIM 902, 72 h, read-out: DIZ; summary of the method: as §1
Lipomyces lipofer = assay: Antimicrobial activity against Lipomyces lipofer NCIM 3252 at 10 ug/disk after 72 hrs by disk diffusion method; conditions: NCIM 3252, 72 h, read-out: DIZ; summary of the method: as §1

`Clc1ccccc1C(c1ccccc1)(c1ccccc1)n1ccnc1` [CLOTRIMAZOLE] gave a zone of inhibition at 10 µg/disc (Aspergillus fumigatus) of 18 mm, a zone of inhibition at 10 µg/disc (Rhodotorula mucilaginosa) of 17 mm and a zone of inhibition at 10 µg/disc (Aspergillus parasiticus) of 18 mm. For the same compound, the zone of inhibition at 10 µg/disc (Trichoderma viride) was 19 mm, the zone of inhibition at 10 µg/disc (Penicillium chrysogenum) was 21 mm and the zone of inhibition at 10 µg/disc (Aspergillus flavus) was 16 mm. For the same compound, the zone of inhibition at 10 µg/disc (Aspergillus niger) was 16 mm and the zone of inhibition at 10 µg/disc (Lipomyces lipofer) was 18 mm.
